Test results taken from ChEMBL document CHEMBL4402597, “Truncated (N)-Methanocarba Nucleosides as Partial Agonists at Mouse and Human A3 Adenosine Receptors: Affinity Enhancement by N6-(2-Phenylethyl) Substitution” (J Med Chem, 2020).
Active and inactive are the calls of the source. The rule behind the calls is not given here.

Key:
[1] = biological target: T1, Adenosine receptor A1 (Homo sapiens) (UniProt P30542); experiment: Displacement of [3H]R-PIA from recombinant human A1AR expressed in HEK293 cell membranes at 10 uM measured after 60 mins by liquid scintillation counting method relative to control
T1 sequence (whole entry): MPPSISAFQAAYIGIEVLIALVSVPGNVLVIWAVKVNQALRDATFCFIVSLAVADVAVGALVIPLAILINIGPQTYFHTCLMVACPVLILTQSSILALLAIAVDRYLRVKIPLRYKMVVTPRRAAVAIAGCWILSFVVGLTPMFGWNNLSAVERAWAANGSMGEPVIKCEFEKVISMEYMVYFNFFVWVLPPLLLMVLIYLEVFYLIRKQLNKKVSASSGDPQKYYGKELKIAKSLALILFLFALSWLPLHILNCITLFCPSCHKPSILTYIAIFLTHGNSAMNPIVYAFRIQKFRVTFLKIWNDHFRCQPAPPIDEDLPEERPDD

Adenosine receptor A1 = biological target: T2, Adenosine receptor A1 (Mus musculus, UniProt Q60612); experiment: Displacement of [3H]R-PIA from recombinant mouse A1AR expressed in HEK293 cell membranes measured after 60 mins by liquid scintillation counting method
T2 sequence (Q60612 whole entry): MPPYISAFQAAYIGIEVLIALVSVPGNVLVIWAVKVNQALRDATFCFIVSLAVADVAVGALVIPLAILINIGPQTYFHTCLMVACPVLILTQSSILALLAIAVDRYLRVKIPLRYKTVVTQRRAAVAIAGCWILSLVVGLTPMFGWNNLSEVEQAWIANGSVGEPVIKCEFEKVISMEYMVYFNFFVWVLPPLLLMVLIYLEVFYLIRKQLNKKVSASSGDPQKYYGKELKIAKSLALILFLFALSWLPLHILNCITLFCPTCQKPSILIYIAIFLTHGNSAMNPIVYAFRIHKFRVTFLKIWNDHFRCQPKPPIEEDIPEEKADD

Adenosine receptor A2a = Adenosine receptor A2a (Homo sapiens, UniProt P29274); experiment: Displacement of [3H]CGS21680 from recombinant human A2AAR expressed in HEK293 cell membranes at 10 uM measured after 60 mins by liquid scintillation counting method relative to control
[2] = biological target: T3, Adenosine receptor A3 (Mus musculus) (UniProt Q61618); experiment: Partial agonist activity at recombinant mouse A3AR expressed in HEK293 cell membranes assessed as stimulation of [35S]GTPgammaS binding measured after 2 hrs in presence of A2BAR blocker PSB-603 by liquid scintillation counting analysis relative to adenosine-5'-Nethyluronamide; assay type: functional
T3 sequence (whole entry): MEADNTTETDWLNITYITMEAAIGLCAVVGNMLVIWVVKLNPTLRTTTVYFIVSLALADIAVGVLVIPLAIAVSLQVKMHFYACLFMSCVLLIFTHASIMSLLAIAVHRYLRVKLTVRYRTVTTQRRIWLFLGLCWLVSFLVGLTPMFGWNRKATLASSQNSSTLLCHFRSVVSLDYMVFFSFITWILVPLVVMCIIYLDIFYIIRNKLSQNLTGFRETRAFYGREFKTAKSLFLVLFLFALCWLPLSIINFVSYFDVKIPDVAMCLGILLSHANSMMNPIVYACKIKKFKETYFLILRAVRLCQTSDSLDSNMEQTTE

[3] = biological target: T4, Adenosine receptor A3 (Homo sapiens) (UniProt P0DMS8); experiment: Partial agonist activity at recombinant human A3AR expressed in HEK293 cells assessed as inhibition of forskolin-stimulated cAMP accumulation by measuring residual cAMP level measured after 30 mins in presence of A2BAR blocker PSB-603 by Glo-sensor assay relative to control; assay type: functional, cell-based
T4 sequence (whole entry): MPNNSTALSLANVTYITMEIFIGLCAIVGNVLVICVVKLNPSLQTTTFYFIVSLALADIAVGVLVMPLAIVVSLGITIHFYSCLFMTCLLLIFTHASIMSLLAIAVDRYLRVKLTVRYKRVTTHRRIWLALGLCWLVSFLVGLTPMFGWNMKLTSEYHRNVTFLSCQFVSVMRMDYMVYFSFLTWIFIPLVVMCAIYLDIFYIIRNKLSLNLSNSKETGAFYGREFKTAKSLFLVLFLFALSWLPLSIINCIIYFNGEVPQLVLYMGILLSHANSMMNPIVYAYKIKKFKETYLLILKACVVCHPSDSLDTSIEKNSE

[4] = biological target: T4, Adenosine receptor A3 (Homo sapiens); experiment: Partial agonist activity at recombinant human A3AR expressed in HEK293 cells assessed as inhibition of forskolin-stimulated cAMP accumulation at 10 uM measured after 30 mins in presence of A2BAR blocker PSB-603 by Glo-sensor assay relative to Cl-IB-MECA; assay type: functional, cell-based
[5] = biological target: Sigma non-opioid intracellular receptor 1 (Homo sapiens, UniProt Q99720); experiment: Displacement of [3H]-Pentazocine from sigma 1 receptor (unknown origin) measured after 90 mins by microbeta counting analysis
[6] = biological target: Sigma intracellular receptor 2 (Homo sapiens, UniProt Q5BJF2); experiment: Displacement of [3H]-DTG from sigma 2 receptor (unknown origin) measured after 90 mins by microbeta counting analysis
Translocator protein = Translocator protein (Homo sapiens, UniProt P30536); experiment: Inhibition of TSPO (unknown origin)
Cytochrome P450 1A2 = biological target: T5, Cytochrome P450 1A2 (Homo sapiens, UniProt P05177); experiment: Inhibition of CYP1A2 (unknown origin)
T5 sequence (P05177 whole entry): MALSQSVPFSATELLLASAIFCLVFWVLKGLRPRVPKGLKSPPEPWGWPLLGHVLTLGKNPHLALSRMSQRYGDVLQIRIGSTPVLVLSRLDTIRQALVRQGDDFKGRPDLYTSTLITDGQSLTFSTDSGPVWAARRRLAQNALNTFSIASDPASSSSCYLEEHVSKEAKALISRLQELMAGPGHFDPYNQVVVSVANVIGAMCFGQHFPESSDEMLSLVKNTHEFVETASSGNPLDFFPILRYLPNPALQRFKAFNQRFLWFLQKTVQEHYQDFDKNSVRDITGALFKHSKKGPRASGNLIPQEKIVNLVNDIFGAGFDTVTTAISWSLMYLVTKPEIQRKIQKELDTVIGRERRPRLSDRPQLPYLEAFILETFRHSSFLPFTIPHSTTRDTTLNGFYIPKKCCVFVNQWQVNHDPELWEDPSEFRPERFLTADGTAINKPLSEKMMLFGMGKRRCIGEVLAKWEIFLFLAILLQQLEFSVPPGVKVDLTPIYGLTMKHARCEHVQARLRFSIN

Cytochrome P450 2C9 = Cytochrome P450 2C9 (Homo sapiens, UniProt P11712); experiment: Inhibition of CYP2C9 (unknown origin) using tolbutamide as substrate
Cytochrome P450 2C19 = Cytochrome P450 2C19 (Homo sapiens, UniProt P33261); experiment: Inhibition of CYP2C19 (unknown origin)
Cytochrome P450 2D6 = Cytochrome P450 2D6 (Homo sapiens, UniProt P10635); experiment: Inhibition of CYP2D6 (unknown origin) using dextromethorphan as substrate
Cytochrome P450 3A4 = Cytochrome P450 3A4 (Homo sapiens, UniProt P08684); experiment: Inhibition of CYP3A4 (unknown origin) using midazolam as substrate
[7] = Half life in Wistar rat at 3 mg/kg, po; assay type: ADME, organism-based; settings: in vivo
[8] = Half life in Wistar rat at 10 mg/kg, po; assay type: ADME, organism-based; settings: in vivo
Mus musculus [9] = experiment: In vivo agonist activity at A3AR in C57BL/6J mouse assessed as reduction in core body temperature at 10 mg/kg, ip measured up to 2 hrs by telemetric method; assay type: functional, organism-based
Method in brief: (§1)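 Male C57BL/6J wild-type mice, plus A3AR-knockout (ADORA3−/−) mice at 10 mg/kg, given test agent or vehicle i.p. Core body temperature (Tb) was followed over time. N=4 to 12 per group. Groups were compared by two-tailed t-test, paired or unpaired as appropriate.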

Mus musculus [10] = experiment: Induction of hypothermia in A3AR knock out C57BL/6J mouse at 10 mg/kg, ip measured up to 2 hrs by telemetric method; assay type: functional, organism-based; method in brief: as §1
Mus musculus [11] = experiment: In vivo agonist activity at A3AR in C57BL/6J mouse assessed as reduction in core body temperature at 3 mg/kg, ip measured up to 2 hrs by telemetric method; assay type: functional, organism-based; method in brief: as §1
Mus musculus [12] = experiment: In vivo antagonist activity at A3AR in C57BL/6J mouse assessed as inhibition of MRS5698-induced hypothermia at 3 to 10 mg/kg, ip pretreated for 15 mins followed by MRS5698 addition and measured up to 2 hrs by telemetric method; assay type: functional, organism-based
in vivo [13] = settings: Wistar, rat, po, 3 mg/kg
in vivo [14] = settings: Wistar, rat, po, 10 mg/kg

Sequence of Adenosine receptor A2a (P29274 whole entry): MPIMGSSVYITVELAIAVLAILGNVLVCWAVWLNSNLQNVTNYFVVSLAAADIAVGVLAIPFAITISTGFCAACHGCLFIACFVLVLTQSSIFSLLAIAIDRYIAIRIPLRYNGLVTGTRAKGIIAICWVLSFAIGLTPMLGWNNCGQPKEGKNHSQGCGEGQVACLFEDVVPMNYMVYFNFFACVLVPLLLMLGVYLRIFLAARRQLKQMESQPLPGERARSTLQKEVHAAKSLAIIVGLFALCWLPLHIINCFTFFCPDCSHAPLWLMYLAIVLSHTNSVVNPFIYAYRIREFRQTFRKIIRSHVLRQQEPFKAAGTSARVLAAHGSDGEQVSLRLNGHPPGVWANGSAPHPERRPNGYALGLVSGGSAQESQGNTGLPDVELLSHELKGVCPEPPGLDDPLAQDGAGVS
Sequence of Cytochrome P450 3A4 (P08684 whole entry): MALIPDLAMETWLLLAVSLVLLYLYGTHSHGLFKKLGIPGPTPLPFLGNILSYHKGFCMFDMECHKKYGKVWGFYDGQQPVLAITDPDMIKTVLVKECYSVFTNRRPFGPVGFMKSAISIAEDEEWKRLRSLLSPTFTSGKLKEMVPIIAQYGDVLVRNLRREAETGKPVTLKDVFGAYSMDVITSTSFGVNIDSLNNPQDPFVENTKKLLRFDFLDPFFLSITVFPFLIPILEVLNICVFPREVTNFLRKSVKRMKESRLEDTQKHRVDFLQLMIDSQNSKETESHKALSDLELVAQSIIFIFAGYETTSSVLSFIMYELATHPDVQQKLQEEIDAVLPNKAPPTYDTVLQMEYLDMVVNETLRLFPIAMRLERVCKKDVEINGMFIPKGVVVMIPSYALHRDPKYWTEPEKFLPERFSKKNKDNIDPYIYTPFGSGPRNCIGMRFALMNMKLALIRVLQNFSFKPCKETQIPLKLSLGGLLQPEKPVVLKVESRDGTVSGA
Sequence of Sigma non-opioid intracellular receptor 1 (Q99720 whole entry): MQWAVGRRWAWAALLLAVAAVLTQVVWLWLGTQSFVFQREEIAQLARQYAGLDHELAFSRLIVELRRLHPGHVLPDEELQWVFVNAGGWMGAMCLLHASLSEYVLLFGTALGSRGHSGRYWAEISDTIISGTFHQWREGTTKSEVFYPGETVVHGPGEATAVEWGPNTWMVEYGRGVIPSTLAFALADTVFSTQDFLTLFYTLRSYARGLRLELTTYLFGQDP
Sequence of Translocator protein (P30536 whole entry): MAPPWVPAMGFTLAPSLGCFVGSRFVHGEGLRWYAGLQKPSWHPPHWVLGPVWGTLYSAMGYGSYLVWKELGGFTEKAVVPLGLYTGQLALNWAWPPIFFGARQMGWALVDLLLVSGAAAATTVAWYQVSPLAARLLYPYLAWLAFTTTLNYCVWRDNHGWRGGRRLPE
Sequence of Cytochrome P450 2D6 (P10635 whole entry): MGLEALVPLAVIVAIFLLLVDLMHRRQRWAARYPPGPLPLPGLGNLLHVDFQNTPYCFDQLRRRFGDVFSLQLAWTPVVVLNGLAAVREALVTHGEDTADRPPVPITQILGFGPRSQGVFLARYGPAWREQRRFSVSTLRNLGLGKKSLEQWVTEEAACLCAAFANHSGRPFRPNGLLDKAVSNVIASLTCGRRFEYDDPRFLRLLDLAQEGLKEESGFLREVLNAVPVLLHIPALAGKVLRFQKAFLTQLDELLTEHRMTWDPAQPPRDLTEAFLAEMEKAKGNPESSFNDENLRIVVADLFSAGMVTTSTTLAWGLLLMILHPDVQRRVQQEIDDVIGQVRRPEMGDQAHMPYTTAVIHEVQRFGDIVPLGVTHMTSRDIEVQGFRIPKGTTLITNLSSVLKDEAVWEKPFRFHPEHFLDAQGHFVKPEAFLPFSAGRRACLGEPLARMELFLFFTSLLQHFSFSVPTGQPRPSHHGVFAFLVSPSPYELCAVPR
Sequence of Cytochrome P450 2C9 (P11712 whole entry): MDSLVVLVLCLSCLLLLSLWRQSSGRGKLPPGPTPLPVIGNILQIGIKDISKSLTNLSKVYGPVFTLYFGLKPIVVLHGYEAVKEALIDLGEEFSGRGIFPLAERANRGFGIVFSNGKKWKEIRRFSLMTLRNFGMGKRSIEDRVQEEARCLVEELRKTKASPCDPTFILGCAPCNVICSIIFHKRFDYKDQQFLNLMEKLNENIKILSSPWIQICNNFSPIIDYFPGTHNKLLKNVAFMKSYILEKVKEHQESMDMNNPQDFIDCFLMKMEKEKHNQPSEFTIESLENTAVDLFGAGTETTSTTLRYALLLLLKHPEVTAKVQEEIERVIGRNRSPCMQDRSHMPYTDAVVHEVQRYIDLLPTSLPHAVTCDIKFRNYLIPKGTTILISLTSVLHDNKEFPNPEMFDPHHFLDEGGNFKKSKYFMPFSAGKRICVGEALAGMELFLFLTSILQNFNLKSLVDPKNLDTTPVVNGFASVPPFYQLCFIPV
Sequence of Cytochrome P450 2C19 (P33261 whole entry): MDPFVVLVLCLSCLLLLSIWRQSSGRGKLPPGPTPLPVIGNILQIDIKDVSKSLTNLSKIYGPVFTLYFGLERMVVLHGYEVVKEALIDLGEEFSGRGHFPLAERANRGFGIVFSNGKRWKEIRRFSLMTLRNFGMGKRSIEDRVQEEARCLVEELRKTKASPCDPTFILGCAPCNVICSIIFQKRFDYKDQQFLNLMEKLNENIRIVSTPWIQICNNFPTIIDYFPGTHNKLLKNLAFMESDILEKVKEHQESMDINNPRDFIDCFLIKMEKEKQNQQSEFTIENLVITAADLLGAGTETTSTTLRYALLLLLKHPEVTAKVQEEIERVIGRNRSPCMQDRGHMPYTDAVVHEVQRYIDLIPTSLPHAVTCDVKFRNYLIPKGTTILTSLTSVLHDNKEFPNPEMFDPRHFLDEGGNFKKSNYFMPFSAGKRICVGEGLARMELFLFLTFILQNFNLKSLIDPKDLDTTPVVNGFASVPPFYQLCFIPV
Sequence of Sigma intracellular receptor 2 (Q5BJF2 whole entry): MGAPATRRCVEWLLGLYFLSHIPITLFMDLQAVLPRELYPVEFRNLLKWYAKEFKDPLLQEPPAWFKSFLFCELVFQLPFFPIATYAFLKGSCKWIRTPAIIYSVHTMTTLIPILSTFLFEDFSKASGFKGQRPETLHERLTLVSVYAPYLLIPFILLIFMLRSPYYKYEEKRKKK

SMILES: COc1cc(CCNc2nc(C#Cc3ccccc3)nc3c2ncn3[C@H]2[C@H](O)[C@H](O)[C@@H]3C[C@@H]32)ccc1O
- inhibition [1]: 33%
- Ki (Adenosine receptor A1): 0.59 µM
- inhibition (Adenosine receptor A2a): 39%
- Emax [2]: 16%
- Emax [3]: 75.5%
- Emax [4]: 31%
- Ki [5]: 3.57 µM
- Ki [6]: 1.98 µM
- Ki (Translocator protein): 2.22 µM
- IC50 (Cytochrome P450 1A2): 2.89 µM
- IC50 (Cytochrome P450 2C9): 14.4 µM
- IC50 (Cytochrome P450 2C19): > 30 µM
- IC50 (Cytochrome P450 2D6): > 30 µM
- IC50 (Cytochrome P450 3A4): 2.23 µM
- half-life [7]: 27.4 min
- half-life [8]: 29.4 min
- Activity (Mus musculus [9]): Active
- Activity (Mus musculus [10]): inactive
- Activity (Mus musculus [11]): Active
- inhibition (Mus musculus [12]): inactive
- bioavailability (in vivo [13]): 1.5%
- bioavailability (in vivo [14]): 3.5%
